In ChEMBL document CHEMBL4257469, “Deciphering the role of hydrophobic and hydrophilic bile acids in angiogenesis using in vitro and in vivo model systems” (Medchemcomm, 2017):
Activity calls are given as the source filed them. No cut-off for these calls is given here.

Experiments:
[1] = species: Danio rerio; test: Toxicity in zebrafish embryo assessed as reduction in embryo survival up to 50 uM; type: organism-based; conditions: in vivo
[2] = tested on: HUVEC; test: Cytotoxicity against HUVEC assessed as reduction in cell death up to 12.5 uM after 24 hrs by MTT assay; type: cell-based; conditions: human
Method in brief: (§1)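 HUVECs (passages 2–5, complete EBM-2) seeded at 5 × 10³ cells/well and left 24 h to adhere. Serum-starved 4 h, then exposed to bile acids (serial dilutions, 100 to 6.25 μM) in complete medium for 24 h. MTT added for 4 h at 37 °C, formazan dissolved in DMSO, absorbance read at 550 nm. Run in triplicate; three independent experiments.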

[3] = tested on: HUVEC; test: Antiangiogenic activity in HUVEC assessed as inhibition of endothelial tube formation at 25 uM after overnight incubation by inverted microscopic analysis; type: functional, cell-based; conditions: Homo sapiens
Method in brief: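 HUVECs at passages 2–5 were seeded at 2 × 10^5 cells per well on a gelled basement membrane matrix, made as Matrigel mixed 1:1 with plain EBM-2. Bile acids were added at 12.5 and 25 μM, with DMSO as vehicle control, and cells were treated overnight. Bright-field images were taken at 10× from five fields per well. Nodes and tube lengths were quantified. Runs were in triplicate; statistics by one-way ANOVA (Dunnett).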

[4] = species: Danio rerio; test: Antiangiogenic activity in Tg(fli:eGFP) zebrafish embryo assessed as effect on phynotypic changes at 6.25 to 12.5 uM after 72 hrs post fertilization by fluorescence microscopic analysis; type: functional, organism-based
Method in brief: (§2)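 Tg(fli1:eGFP) zebrafish embryos were selected at 48 hpf, 20–25 per well, and exposed to bile acids at 6.25, 12.5 and 25 μM in embryo water from DMSO stocks. Vehicle was 0.1% DMSO. At 72 hpf the solutions were replaced with fresh embryo water. Embryos were anesthetized with tricaine and imaged by stereo and fluorescence microscopy for sub-intestinal vessel sprouting and branching. Two experiments, 50 embryos per group.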

[5] = tested on: HUVEC; test: Cytotoxicity against HUVEC assessed as reduction in cell viability at 6.25 to 100 uM after 24 hrs by MTT assay; type: cell-based; conditions: human
Method in brief: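 HUVECs at passages 2–5 were seeded at 5 × 10^3 cells per well in complete EBM-2 and allowed to adhere for 24 h. They were serum-starved 4 h, then given serially diluted bile acids (100 to 6.25 μM) in complete medium for 24 h. MTT was added for 4 h at 37 °C. Formazan was dissolved in DMSO and absorbance read at 550 nm. Three independent experiments.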

[6] = species: Danio rerio; test: Toxicity in Tg(fli:eGFP) zebrafish embryo assessed as embryo death at 25 uM after 72 hrs post fertilization by fluorescence microscopic analysis; type: organism-based; conditions: in vivo
Method in brief: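 Tg(fli1:eGFP) embryos selected at 48 hpf, 20–25 per well, raised at 28.5 °C. Bile acids (DMSO stock, diluted in embryo water) given at 6.25, 12.5 or 25 μM; 0.1% DMSO as vehicle control. Solutions replaced with fresh water at 72 hpf, embryos anaesthetised with tricaine and sub-intestinal vessels imaged by fluorescence. Scored as percentage of embryos; two experiments, 50 embryos/group.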

[7] = species: Danio rerio; test: Antiangiogenic activity in Tg(fli:eGFP) zebrafish embryo assessed as abnormality in vasculature in developing embryos at 25 uM after 72 hrs post fertilization by fluorescence microscopic analysis; type: functional, organism-based; conditions: 12.5 uM, in the assay text read “12.5 uM” for “25 uM”; method in brief: as §2
[8] = species: Danio rerio; test: Antiangiogenic activity in Tg(fli:eGFP) zebrafish embryo assessed as vascular modification by measuring formation of irregular pattern of branches at 12.5 uM after 72 hrs post fertilization by fluorescence microscopic analysis; type: functional, organism-based; method in brief: as §2
[9] = species: Danio rerio; test: Pro-angiogenic activity in Tg(fli:eGFP) zebrafish embryo assessed as thickening of vessels at 6.25 uM after 72 hrs post fertilization by fluorescence microscopic analysis; type: functional, organism-based; method in brief: as §2
[10] = species: Danio rerio; test: Pro-angiogenic activity in Tg(fli:eGFP) zebrafish embryo assessed as sprouting of vessels at 6.25 uM after 72 hrs post fertilization by fluorescence microscopic analysis; type: functional, organism-based; method in brief: as §2
[11] = tested on: HUVEC; test: Antiangiogenic activity in HUVEC assessed as inhibition of endothelial tube formation at 12.5 to 25 uM after overnight incubation by inverted microscopic analysis; type: functional, cell-based; conditions: Homo sapiens
Method in brief: (§3)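 Wells coated with Matigel:plain EBM-2 (1:1). HUVECs added at 2 × 10⁵ cells/well with bile acid (12.5 or 25 μM) or vehicle and left overnight. Bright-field images at 10× from five fields per well; nodes and tube lengths counted. Triplicate, three independent experiments; one-way ANOVA with Dunnett's test.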

[12] = species: Danio rerio; test: Toxicity in zebrafish embryo assessed as reduction in embryo survival at 3.25 uM; type: organism-based; conditions: in vivo
[13] = tested on: HUVEC; test: Cytotoxicity against HUVEC assessed as cell death at 100 uM after 24 hrs by MTT assay relative to control; type: cell-based; conditions: human; method in brief: as §1
[14] = tested on: HUVEC; test: Cytotoxicity against HUVEC assessed as reduction in cell viability at >25 uM after 24 hrs by MTT assay; type: cell-based; conditions: human; method in brief: as §1
[15] = tested on: HUVEC; test: Antiangiogenic activity in HUVEC assessed as decrease in tube length at 12.5 uM after overnight incubation by inverted microscopic analysis; type: functional, cell-based; conditions: Homo sapiens; method in brief: as §3
[16] = tested on: HUVEC; test: Antiangiogenic activity in HUVEC assessed as decrease in number of nodes at 12.5 uM after overnight incubation by inverted microscopic analysis; type: functional, cell-based; conditions: Homo sapiens; method in brief: as §3
[17] = tested on: HUVEC; test: Antimigratory activity in HUVEC assessed as reduction in wound healing at 12.5 uM after 18 to 24 hrs by phase contrast microscopic analysis; type: functional, cell-based; conditions: Homo sapiens
Method in brief: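 HUVECs grown to a confluent monolayer in 12-well plates and serum-deprived overnight. Scratched with a p200 tip, washed with DPBS, then given complete EBM-2 with 12.5 μM bile acid or DMSO vehicle. Imaged from a marked reference point at 0 h and after 18–24 h (phase contrast, 10×); percentage of migrated cells versus control. Triplicate; Dunnett's test.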

[18] = species: Danio rerio; test: Toxicity in Tg(fli:eGFP) zebrafish embryo assessed as embryo death at 3 uM after 72 hrs post fertilization by fluorescence microscopic analysis; type: organism-based; conditions: in vivo
[19] = tested on: HUVEC; test: Decrease in VEGFR1 m-RNA expression in HUVEC at 12.5 uM after 12 to 24 hrs by RT-qPCR analysis relative to control; type: functional, Homo sapiens
Method in brief: (§4)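 HUVECs treated with 12.5 μM bile acid or DMSO for 12 and 24 h. Total RNA extracted and 1 μg reverse-transcribed. SYBR-green qPCR for VEGFR1/VEGFR2: 95 °C 10 min, then 40 cycles of 95 °C 5 s / 60 °C 30 s. ΔΔCT normalised to GAPDH and expressed as fold change over control; repeated twice.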

[20] = tested on: HUVEC; test: Decrease in VEGFR2 m-RNA expression in HUVEC at 12.5 uM after 12 to 24 hrs by RT-qPCR analysis relative to control; type: functional, Homo sapiens; method in brief: as §4
[21] = tested on: HUVEC; test: Antiangiogenic activity in HUVEC assessed as induction of irregular stress fiber formation at 12.5 uM after overnight incubation by FITC-conjugated phalloidin staining based confocal microscopic analysis; type: functional, cell-based; conditions: Homo sapiens
Method in brief: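 HUVECs grown to 70% confluency on coverslips and treated with bile acids overnight. Fixed in 4% paraformaldehyde for 5 min and blocked with 1% BSA/0.1% Triton X-100 for 2 h. Stained with anti-VE-cadherin (1:200, 4 °C overnight) plus Alexa-488 secondary, FITC-phalloidin (1:100) for F-actin, and DAPI. Confocal imaging; repeated twice.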

[22] = tested on: HUVEC; test: Cytotoxicity against HUVEC assessed as cell death after 24 hrs by MTT assay relative to control; conditions: human

Structure (SMILES): C[C@H](CCC(=O)O)[C@H]1CC[C@H]2[C@@H]3[C@H](O)C[C@@H]4C[C@H](O)CC[C@]4(C)[C@H]3C[C@H](O)[C@]12C [CHOLIC ACID]
- Activity [1]: Non-Toxic
- Activity [2]: Non-Toxic
- Activity [3]: Active
- Activity [4]: inactive
- Activity [5]: Non-Toxic

Structure (SMILES): C[C@H](CCC(=O)O)[C@H]1CC[C@H]2[C@@H]3CC[C@@H]4C[C@H](O)CC[C@]4(C)[C@H]3C[C@H](O)[C@]12C [DEOXYCHOLIC ACID]
- Activity [1]: Non-Toxic
- Activity [2]: Non-Toxic
- Activity [3]: Active
- Activity [6]: Toxic
- Activity [7]: Active
- Activity [8]: Active
- Activity [9]: Active
- Activity [10]: Active
- Activity [5]: Non-Toxic

Structure (SMILES): C[C@H](CCC(=O)O)[C@H]1CC[C@H]2[C@@H]3CC[C@@H]4C[C@H](O)CC[C@]4(C)[C@H]3CC[C@]12C [LITHOCHOLIC ACID]
- Activity [11]: Active
- Activity [12]: Toxic
- Activity [2]: Non-Toxic
- Activity [13]: 75%
- Activity [14]: Toxic
- Activity [15]: Active
- Activity [16]: Active
- Activity [17]: Active
- Activity [18]: Toxic
- fold change (FC) [19]: 2
- fold change (FC) [20]: 2
- Activity [21]: Active
- Activity [22]: Toxic
